Data published in ChEMBL document CHEMBL1155238, “Synthesis and antimycobacterial activity of N'-[(E)-(monosubstituted-benzylidene)]-2-pyrazinecarbohydrazide derivatives” (Eur J Med Chem, 2009).
Converted amounts (≈) assume the structure as drawn.

Legend:
[1] = tested on: Mycobacterium tuberculosis; assay: Antimycobacterial activity against Mycobacterium tuberculosis H37Rv ATCC 27294 after 5 days by microplate Alamar blue assay; assay type: functional; conditions: H37Rv ATCC 27294, 120 h
Method in brief: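 M. tuberculosis ATCC 27294 in Middlebrook 7H9 broth with compounds serially diluted on the plate (final 0.01–100 µg/mL). Incubated at 37 °C for five days, then a 1:1 Alamar Blue/10% tween 80 mix was added for 24 h. Blue read as no growth, pink as growth. MIC is the lowest concentration preventing the blue-to-pink change.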

[2] = Cytotoxicity against mouse J774 cells assessed as cell viability at 150 ug/ml after 48 hrs by MTT assay; assay type: cell-based; conditions: read-out: Activity
[3] = Cytotoxicity against Mycobacterium bovis Bacillus Calmette-Guerin infected mouse J774 cells assessed as cell viability at 100 ug/ml after 48 hrs by MTT assay; assay type: cell-based; conditions: read-out: Activity
Method in brief: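 J774 macrophages seeded at 2.5 × 10^6 cells/well for 24 h (5% CO2, 37 °C); non-adherent cells washed off with RPMI 1640, 10% FBS, gentamicin 25 µg/mL. Adherent cells infected with BCG (2.5 × 10^6 UFC/well), then given compound (1.0, 10.0, 100 µg/mL) in triplicate for 48 h. Medium was the live control, 3% tween 20 the dead control. MTT for 4 h, DMSO solubilization, A540, % viability.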

[4] = Cytotoxicity against Mycobacterium bovis Bacillus Calmette-Guerin infected mouse J774 cells assessed as cell viability at 150 ug/ml after 48 hrs by MTT assay; assay type: cell-based; conditions: read-out: Activity
[5] = Cytotoxicity against Mycobacterium bovis Bacillus Calmette-Guerin infected mouse J774 cells assessed as cell viability at 50 ug/ml after 48 hrs by MTT assay; assay type: cell-based; conditions: read-out: Activity
[6] = Cytotoxicity against mouse J774 cells assessed as cell viability at 100 ug/ml after 48 hrs by MTT assay; assay type: cell-based; conditions: read-out: Activity
Method in brief: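 Uninfected J774 macrophages seeded at 2.5 × 10^6 cells/well for 24 h (5% CO2, 37 °C); non-adherent cells washed off with RPMI 1640, 10% FBS, gentamicin 25 µg/mL. Adherent cells given compound (1.0, 10.0, 100 µg/mL) in triplicate for 48 h. Medium was the live control, 3% tween 20 the dead control. MTT for 4 h, DMSO solubilization, absorbance at 540 nm, % viability.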

[7] = Cytotoxicity against mouse J774 cells assessed as cell viability at 50 ug/ml after 48 hrs by MTT assay; assay type: cell-based; conditions: read-out: Activity

N#Cc1cccc(/C=N/NC(=O)c2cnccn2)c1
MIC [1]: 50 µg/mL (≈ 199 µM)
viability at 48 h, 150 ug/ml [2]: 100%
viability at 48 h, 100 ug/ml [3]: 98%
viability at 48 h, 150 ug/ml [4]: 89%
viability at 48 h, 50 ug/ml [5]: 100%
viability at 48 h, 100 ug/ml [6]: 100%
viability at 48 h, 50 ug/ml [7]: 100%

O=C(N/N=C/c1cccc(Br)c1)c1cnccn1
viability at 48 h, 150 ug/ml [2]: 93%
viability at 48 h, 100 ug/ml [3]: 96%
viability at 48 h, 150 ug/ml [4]: 56%
viability at 48 h, 50 ug/ml [5]: 87%
viability at 48 h, 100 ug/ml [6]: 100%
viability at 48 h, 50 ug/ml [7]: 100%

O=C(N/N=C/c1ccccc1O)c1cnccn1
viability at 48 h, 150 ug/ml [2]: 0%
viability at 48 h, 100 ug/ml [6]: 0.3%
viability at 48 h, 50 ug/ml [7]: 1%

O=C(N/N=C/c1ccccc1F)c1cnccn1
MIC [1]: 100 µg/mL (≈ 409 µM)
viability at 48 h, 150 ug/ml [2]: 81%
viability at 48 h, 100 ug/ml [3]: 80%
viability at 48 h, 150 ug/ml [4]: 88%
viability at 48 h, 50 ug/ml [5]: 100%
viability at 48 h, 100 ug/ml [6]: 100%
viability at 48 h, 50 ug/ml [7]: 100%

O=C(N/N=C/c1cccc(O)c1)c1cnccn1
viability at 48 h, 150 ug/ml [2]: 88%
viability at 48 h, 100 ug/ml [3]: 64%
viability at 48 h, 150 ug/ml [4]: 57%
viability at 48 h, 50 ug/ml [5]: 73%
viability at 48 h, 100 ug/ml [6]: 100%
viability at 48 h, 50 ug/ml [7]: 100%

O=C(N/N=C/c1ccc([N+](=O)[O-])cc1)c1cnccn1
viability at 48 h, 150 ug/ml [2]: 44%
viability at 48 h, 100 ug/ml [6]: 44%
viability at 48 h, 50 ug/ml [7]: 50%

O=C(N/N=C/c1cccc(Cl)c1)c1cnccn1
MIC [1]: 50 µg/mL (≈ 192 µM)
viability at 48 h, 150 ug/ml [2]: 100%
viability at 48 h, 100 ug/ml [3]: 96%
viability at 48 h, 150 ug/ml [4]: 94%
viability at 48 h, 50 ug/ml [5]: 100%
viability at 48 h, 100 ug/ml [6]: 100%
viability at 48 h, 50 ug/ml [7]: 100%

O=C(N/N=C/c1ccccc1Cl)c1cnccn1
viability at 48 h, 150 ug/ml [2]: 69%
viability at 48 h, 100 ug/ml [6]: 66%
viability at 48 h, 50 ug/ml [7]: 70%

O=C(N/N=C/c1ccccc1[N+](=O)[O-])c1cnccn1
MIC [1]: 50 µg/mL (≈ 184 µM)
viability at 48 h, 150 ug/ml [2]: 46%
viability at 48 h, 100 ug/ml [3]: 94%
viability at 48 h, 150 ug/ml [4]: 88%
viability at 48 h, 50 ug/ml [5]: 100%
viability at 48 h, 100 ug/ml [6]: 59%
viability at 48 h, 50 ug/ml [7]: 90%

O=C(N/N=C/c1ccccc1)c1cnccn1
MIC [1]: > 100 µg/mL
viability at 48 h, 150 ug/ml [2]: 100%
viability at 48 h, 100 ug/ml [3]: 88%
viability at 48 h, 150 ug/ml [4]: 80%
viability at 48 h, 50 ug/ml [5]: 100%
viability at 48 h, 100 ug/ml [6]: 75%
viability at 48 h, 50 ug/ml [7]: 100%

CCN(CC)c1ccc(/C=N/NC(=O)c2cnccn2)cc1
viability at 48 h, 150 ug/ml [2]: 93%
viability at 48 h, 100 ug/ml [3]: 84%
viability at 48 h, 150 ug/ml [4]: 78%
viability at 48 h, 50 ug/ml [5]: 85%
viability at 48 h, 100 ug/ml [6]: 92%
viability at 48 h, 50 ug/ml [7]: 97%

O=C(N/N=C/c1ccc(Cl)cc1)c1cnccn1
viability at 48 h, 150 ug/ml [2]: 56%
viability at 48 h, 100 ug/ml [6]: 64%
viability at 48 h, 50 ug/ml [7]: 83%

CN(C)c1ccc(/C=N/NC(=O)c2cnccn2)cc1
viability at 48 h, 150 ug/ml [2]: 89%
viability at 48 h, 100 ug/ml [3]: 73%
viability at 48 h, 150 ug/ml [4]: 71%
viability at 48 h, 50 ug/ml [5]: 80%
viability at 48 h, 100 ug/ml [6]: 87%
viability at 48 h, 50 ug/ml [7]: 93%

NC(=O)c1cnccn1 [PYRAZINAMIDE]
MIC [1]: > 100 µg/mL
viability at 48 h, 150 ug/ml [2]: 100%
viability at 48 h, 100 ug/ml [3]: 87%
viability at 48 h, 150 ug/ml [4]: 67%
viability at 48 h, 50 ug/ml [5]: 92%
viability at 48 h, 100 ug/ml [6]: 100%
viability at 48 h, 50 ug/ml [7]: 100%

O=C(N/N=C/c1ccccc1Br)c1cnccn1
viability at 48 h, 150 ug/ml [2]: 91%
viability at 48 h, 100 ug/ml [3]: 64%
viability at 48 h, 150 ug/ml [4]: 52%
viability at 48 h, 50 ug/ml [5]: 73%
viability at 48 h, 100 ug/ml [6]: 100%
viability at 48 h, 50 ug/ml [7]: 98%

O=C(N/N=C/c1cccc(F)c1)c1cnccn1
viability at 48 h, 150 ug/ml [2]: 40%
viability at 48 h, 100 ug/ml [6]: 46%
viability at 48 h, 50 ug/ml [7]: 49%

CCOc1ccc(/C=N/NC(=O)c2cnccn2)cc1
MIC [1]: > 100 µg/mL
viability at 48 h, 150 ug/ml [2]: 100%
viability at 48 h, 100 ug/ml [3]: 85%
viability at 48 h, 150 ug/ml [4]: 88%
viability at 48 h, 50 ug/ml [5]: 90%
viability at 48 h, 100 ug/ml [6]: 98%
viability at 48 h, 50 ug/ml [7]: 100%

O=C(N/N=C/c1ccc(O)cc1)c1cnccn1
viability at 48 h, 150 ug/ml [2]: 80%
viability at 48 h, 100 ug/ml [3]: 72%
viability at 48 h, 150 ug/ml [4]: 91%
viability at 48 h, 50 ug/ml [5]: 100%
viability at 48 h, 100 ug/ml [6]: 81%
viability at 48 h, 50 ug/ml [7]: 100%

COc1cccc(/C=N/NC(=O)c2cnccn2)c1
MIC [1]: > 100 µg/mL
viability at 48 h, 150 ug/ml [2]: 97%
viability at 48 h, 100 ug/ml [3]: 98%
viability at 48 h, 150 ug/ml [4]: 87%
viability at 48 h, 50 ug/ml [5]: 100%
viability at 48 h, 100 ug/ml [6]: 100%
viability at 48 h, 50 ug/ml [7]: 100%

N#Cc1ccccc1/C=N/NC(=O)c1cnccn1
viability at 48 h, 150 ug/ml [2]: 70%
viability at 48 h, 100 ug/ml [3]: 73%
viability at 48 h, 150 ug/ml [4]: 75%
viability at 48 h, 50 ug/ml [5]: 80%
viability at 48 h, 100 ug/ml [6]: 75%
viability at 48 h, 50 ug/ml [7]: 92%

O=C(N/N=C/c1cccc([N+](=O)[O-])c1)c1cnccn1
MIC [1]: 100 µg/mL (≈ 369 µM)
viability at 48 h, 150 ug/ml [2]: 76%
viability at 48 h, 100 ug/ml [3]: 92%
viability at 48 h, 150 ug/ml [4]: 72%
viability at 48 h, 50 ug/ml [5]: 92%
viability at 48 h, 100 ug/ml [6]: 85%
viability at 48 h, 50 ug/ml [7]: 100%

O=C(N/N=C/c1ccc(Br)cc1)c1cnccn1
viability at 48 h, 150 ug/ml [2]: 94%
viability at 48 h, 100 ug/ml [3]: 56%
viability at 48 h, 150 ug/ml [4]: 54%
viability at 48 h, 50 ug/ml [5]: 52%
viability at 48 h, 100 ug/ml [6]: 100%
viability at 48 h, 50 ug/ml [7]: 100%

COc1ccccc1/C=N/NC(=O)c1cnccn1
viability at 48 h, 150 ug/ml [2]: 97%
viability at 48 h, 100 ug/ml [3]: 54%
viability at 48 h, 150 ug/ml [4]: 56%
viability at 48 h, 50 ug/ml [5]: 87%
viability at 48 h, 100 ug/ml [6]: 100%
viability at 48 h, 50 ug/ml [7]: 97%

N#Cc1ccc(/C=N/NC(=O)c2cnccn2)cc1
MIC [1]: > 100 µg/mL
viability at 48 h, 150 ug/ml [2]: 100%
viability at 48 h, 100 ug/ml [3]: 98%
viability at 48 h, 150 ug/ml [4]: 100%
viability at 48 h, 50 ug/ml [5]: 100%
viability at 48 h, 100 ug/ml [6]: 100%
viability at 48 h, 50 ug/ml [7]: 100%

CCOc1cccc(/C=N/NC(=O)c2cnccn2)c1
viability at 48 h, 150 ug/ml [2]: 69%
viability at 48 h, 100 ug/ml [6]: 71%
viability at 48 h, 50 ug/ml [7]: 74%

O=C(N/N=C/c1ccc(F)cc1)c1cnccn1
viability at 48 h, 150 ug/ml [2]: 71%
viability at 48 h, 100 ug/ml [6]: 69%
viability at 48 h, 50 ug/ml [7]: 78%

COc1ccc(/C=N/NC(=O)c2cnccn2)cc1
viability at 48 h, 150 ug/ml [2]: 55%
viability at 48 h, 100 ug/ml [6]: 55%
viability at 48 h, 50 ug/ml [7]: 74%
